Screens (PubChem)
Sampled rows, rich in hits. Any-hit rate of the full collection: about 3.5%.
STAT1 act = STAT1 signaling activation | NIH 3T3 STAT1-luciferase reporter, IFN-gamma, luminescence; 100% = IFN-gamma alone, no compound | activation (% of control), % at 5.5 µM | 200,000 compounds, 2.6% hits | AID 932;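 active = activation above the screen-wide mean activation plus 3 SD, cut at about 130% in these data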;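 also: raw ratio to IFN-gamma control signal so 100% means no change and 0% no light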
APP 5'UTR act = activates APP 5'UTR luciferase reporter; SH-SY5Y APP 5'UTR luciferase reporter, luminescence; zero percent = DMSO vehicle wells; activation, % at 2 µM; 190,000 compounds, 1% hits;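 active = activation above a set limit, based on mean plus 3 SD of controls, cut at about 140% in these data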
NF-kB neuron act = compounds increasing NF-kB expression in human neuronal cells. NF-kB reporter expression; hits give high values. fold change at 12.5 µM. 190,000 compounds, 1.6% hits; in the data active = fold change above about 3.3
Pf gamet viab = P. falciparum stage V gametocyte viability inhibition | P. falciparum stage V gametocytes, ATP luminescence, 24 h | 150,000 compounds, 0.065% hits | inhibition, % at 10.9 µM;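 active = inhibition above the mean plus 3 SD of compounds within the control limits, set per campaign, cut at about 38% in these data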;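 also: 0% = DMSO wells and 100% = medium only without gametocytes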
FLuc inh counter = inhibits firefly luciferase, flagging false hits in luciferase inhibition screens. P08659. ATPLite firefly luciferase biochemical luminescence, 10 min. inhibition, % at 10 µM. 200,000 compounds, 1.5% hits. AID 1006;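 active = inhibition above about 50% when tested at 10 µM, limit read from the data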
Target sequence (P08659 whole entry, looked up): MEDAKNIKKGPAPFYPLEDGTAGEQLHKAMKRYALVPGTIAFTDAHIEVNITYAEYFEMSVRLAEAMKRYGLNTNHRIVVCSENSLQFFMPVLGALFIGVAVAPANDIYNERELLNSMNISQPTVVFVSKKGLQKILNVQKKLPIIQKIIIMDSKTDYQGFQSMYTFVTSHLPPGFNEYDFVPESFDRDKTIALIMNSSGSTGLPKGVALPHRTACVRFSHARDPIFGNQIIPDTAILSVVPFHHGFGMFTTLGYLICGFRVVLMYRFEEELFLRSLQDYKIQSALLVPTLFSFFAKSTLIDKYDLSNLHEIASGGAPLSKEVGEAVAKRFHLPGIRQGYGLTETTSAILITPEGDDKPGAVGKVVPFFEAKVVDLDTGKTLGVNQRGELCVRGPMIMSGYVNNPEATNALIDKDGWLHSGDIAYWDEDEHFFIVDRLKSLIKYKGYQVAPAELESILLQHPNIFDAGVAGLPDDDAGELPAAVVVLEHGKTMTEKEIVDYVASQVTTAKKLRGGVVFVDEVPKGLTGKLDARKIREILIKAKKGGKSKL
FLuc stim CS = firefly luciferase counter-screen for stimulation assays | P08659 | ATPlite luciferase biochemical, luminescence, 10 min; 0 = ATP-free wells, 1 = DMSO control | activation factor at 10 µM | 200,000 tested, under 10 active | AID 1027;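 active = luciferase activation factor, scaled between plate controls, of at least 2 with compound at 10 µM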
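Material: luciferase plus luciferin reagent, cell-free. Medium: PBS buffer for ATP. Also added: ATP substrate, dispensed from a 10.24 µM working solution in PBS. Doses: test compounds dosed from 2 mM stocks in 100% DMSO. Incubation: 10 min post-reagent at room temperature. Technique: light output (luminescence). Read-out basis: luminescence gain marking luciferase activators.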
Active calls of the source: *; / = no result given.

SMILES	STAT1 act	APP 5'UTR act	NF-kB neuron act	Pf gamet viab	FLuc inh counter	FLuc stim CS
CN(C)c1ccc(N=C/C=C2\N(C)c3ccccc3C2(C)C)cc1	125.2	142.8*	1.01	-35.4	4.1	1
COc1cc2[nH]c(=O)n(CCCCCC(=O)NCCCN3CCC(C)CC3)c(=O)c2cc1OC	96.2	29.8	1.27	8.1	-4.2	1
Cc1ccc(C)c(NC(=S)c2ccccn2)c1	123.0	8.0	14.7*	/	5.3	0.9
COC(=O)c1sccc1N/N=C/c1ccc(OC)c(OC)c1OC	129.1*	65.9	2.98	-9.7	-0.2	1
COC(=O)c1ccc(C(=O)OC)c(NC(=O)CN(c2ccccc2)S(=O)(=O)N(C)C)c1	93.3	9.9	0.99	-1.8	-6.3	1.1
Cc1nn(-c2ccccc2)c(N2CCCC2)c1/C=N/NC(=S)Nc1ccccc1F	129.0*	93.5	0.4	-15.2	6.8	0.9
CCOC(=O)[C@H]1[C@H]2COc3ccc(Br)cc3[C@@H]2N2C(=O)c3ccc(Cl)cc3NC(=O)[C@@]12C	/	/	/	17.3	/	/
O=C(CCNc1ccccc1)c1ccc2c(c1)OCO2	147.8*	54.6	3.12	/	33.7	0.7
Cc1ccc(C(=O)NCc2ccc(F)cc2)s1	/	/	/	5.4	/	/
O=C(CSCc1ccccc1F)NCc1ccccc1	132.8*	12.4	1.94	8.4	3.7	1
CC(C)(C)c1nnc(NC(=O)Nc2ccc(Cl)cc2)s1	/	/	/	5.1	/	/
CCC(OC(=O)c1cc2sccc2n1C)C(=O)NCC1CCCO1 (centres undefined)	90.5	-4.0	0.84	/	-9.3	1.1
c1ccc(-c2cnn3c(-c4ccccc4)c(-c4ccccc4)nc3n2)cc1	99.5	1.7	1.17	/	-2.7	1
CCOc1ccc2nc(SCc3ccccc3C#N)sc2c1	134.2*	115.6	2.87	/	4.4	1
Cc1ccc(C)c(NC(=S)c2ccc3ccccc3n2)c1	129.2*	82.1	2.86	/	27.2	0.7
Cc1ccc(-n2c(C)cc(C(=O)CSc3nncs3)c2C)cc1	129.4*	139.2*	5.42*	/	53.7*	0.5
CC(C)(C)OC(=O)N/N=C\c1ccc[nH]1	115.2	34.0	2.19	/	62.3*	0.4
Cc1ccc(Nc2nc(N)nc(-c3oc4ccccc4c3C)n2)cc1	156.2*	-92.0	/	/	-6.3	1.1
O/N=C/c1cc(Cl)ccc1OCc1ccccc1Cl	97.3	-9.5	0.95	/	-3.6	1
CCc1nnc(NC(=O)CSc2nc3c(cc2C#N)CCCC3)s1	106.7	198.8*	2.35	28.1	-1.9	1
O=C(c1ccc(N2CCOCC2)cc1)c1cccs1	140.9*	131.9	5.08*	-18.1	65.7*	0.3
COc1ccc(N/N=C(\C#N)C(=N)N2CCCCC2)cc1	/	/	/	4.1	/	/
CCc1nnc(NC(=O)c2ccc(Cl)nc2)s1	103.8	51.2	1.34	-9.7	53.1*	0.5
COc1ccc2sc(NC(C)=O)nc2c1	136.1*	103.0	2.42	15.7	8.4	0.9
CC(C)c1ccc(N(CC(=O)N2CCN(Cc3ccccc3)CC2)S(C)(=O)=O)cc1	/	/	/	8.0	/	/
SMILES	STAT1 act	APP 5'UTR act	NF-kB neuron act	Pf gamet viab	FLuc inh counter	FLuc stim CS
Cc1c(C(=O)OCC(=O)c2ccc3c(c2)OCCO3)oc2ccccc12	105.5	-4.9	1.56	/	24.2	0.8
Cc1cccc2nc(=S)n(C(=O)c3ccco3)n12	197.3*	145.9*	12*	/	84.6*	0.2
O=C(N/N=C/c1cccs1)c1n[nH]c2c1CCC2	129.8*	5.6	3	/	69.7*	0.3
Clc1cccc(-c2nc(-c3ccc(-c4nn[nH]n4)cc3)no2)c1	/	/	/	8.8	/	/
COc1ccccc1-c1nnc(NC(=O)CSc2nncn2C)s1	89.9	9.7	1.99	/	93.8*	0.1
Cc1noc(C)c1NC(=O)Nc1ccc2c(c1)C(=O)N([C@H](C)CO)C[C@H](C)[C@H](CN(C)C)O2	/	/	/	-29.6	/	/
CSc1ccccc1NC(=O)c1cc(C(C)C)on1	128.0	41.0	1.48	-28.3	8.5	0.9
CCc1cccc(NC(=O)Nc2cccs2)c1	132.7*	42.8	1.7	/	33.0	0.7
O=C(Nc1ncc(Cc2ccccc2)s1)C1CCCO1 (centres undefined)	123.3	121.0	4.11*	/	41.9	0.6
Cc1ccc2[nH]c3c(c2c1)CC/C(=C/c1ccccc1)C3=O	120.4	-2.7	1.51	/	3.0	1
CC(=O)c1ccc(N2CCN(S(=O)(=O)c3cccc4nsnc34)CC2)cc1	100.5	-10.6	1.44	-5.8	-5.8	1.1
COc1ccccc1/C=C/CN1CCSCC1	/	/	/	19.7	/	/
CCOc1cc(/C=N/Nc2nn3cnnc3c3ccccc23)ccc1O	/	/	/	-12.2	/	/
Fc1ccc(-c2[nH]ncc2CN(CC2CCC2)CC2CCCO2)c(F)c1 (centres undefined)	98.5	-5.6	1.07	-14.2	-1.9	1
Cc1ccc(CC(=O)Nc2nc3c(s2)CCCC3)cc1	101.2	15.9	3.35*	/	-4.8	1
Cc1cccc2nc(CSCc3ccco3)cn12	134.9*	114.4	2.34	-2.2	15.0	0.8
CN(C)c1ccc(N/C=C/C(=O)c2ccccc2)cc1	58.6	125.0	2.01	-5.9	91.9*	0.1
CCCCCCSc1nsc(NC(=O)CC(C)C)n1	107.0	42.3	1.43	1.1	-5.2	1.1
CC(C)=NNc1nc(-c2ccccc2)c(C)s1	101.4	6.8	1.14	14.3	-3.7	1
COc1ccc(OCC(=O)NC2CC(C)(C)NC(C)(C)C2)cc1	99.6	15.2	0.66	/	-3.7	1
Cc1ccc(S(=O)(=O)NNC(=O)C(O)(c2ccccc2C)c2ccccc2C)cc1	105.1	0.6	1.19	2.2	-5.2	1.1
CCC(CO)Oc1cc(NCc2cccc(C(F)(F)F)c2)c2ncn(C(C)C)c2c1 (centres undefined)	/	/	/	-5.6	/	/
Cc1cc(C(=O)CSc2nncn2C)c(C)n1-c1ccccc1	96.0	122.1	4.2*	/	68.6*	0.3
CN(Cc1cnn(-c2ccc(F)cc2)c1)Cc1nc(Cc2ccccc2)no1	99.2	-12.7	1.31	/	-3.9	1
CCOC(=O)c1[nH]c(C)c(C(=O)OCC(=O)Nc2sc3c(c2C#N)CCCCC3)c1C	98.3	7.0	1.03	/	-2.2	1
SMILES	STAT1 act	APP 5'UTR act	NF-kB neuron act	Pf gamet viab	FLuc inh counter	FLuc stim CS
Cc1ccc(C(=O)Cn2cnc3ccccc3c2=O)cc1	132.9*	89.9	2.39	9.9	8.0	0.9
CC(C)(C)N1C(=O)c2ccc(C(=O)Nc3cc(C(=O)O)cc(C(=O)O)c3)cc2C1=O	/	/	/	-0.9	/	/
O=C1C2C3C=CC(C3)C2C(=O)N1c1ccc(-c2nc3ccccc3o2)cc1 (centres undefined)	143.0*	32.3	1.3	/	13.6	0.9
CCc1ccc2oc(-c3cc(N)cc(C)c3O)nc2c1	109.5	104.4	1.21	-17.2	61.9*	0.4
Cn1ccnc1SCC(=O)Nc1ccc2ccccc2c1	140.3*	104.7	4.38*	/	33.9	0.7
COc1cc(/C=N/Nc2nn3cnnc3c3ccccc23)ccc1O	66.7	2.9	0.75	/	93.9*	0.1
CC(C)OC(=O)Cn1c(-c2ccccc2)c(-c2ccccc2)nnc1=O	/	/	/	-5.2	/	/
